Read-outs that look alike come from different tables or passages of the source. Blank lines part the entries; values can stand above or below the molecule they belong to.
Experiments:
EUR_01830 [1] = biological target: T1, EUR_01830 (Agathobacter rectalis, UniProt A0ABF7PGY2); assay: isothermal titration calorimetry; assay type: binding; conditions: 20 mM HEPES, 100 mM NaCl pH 7.0, 25 °C; isotherm not fitted
T1 sequence (A0ABF7PGY2 24-422): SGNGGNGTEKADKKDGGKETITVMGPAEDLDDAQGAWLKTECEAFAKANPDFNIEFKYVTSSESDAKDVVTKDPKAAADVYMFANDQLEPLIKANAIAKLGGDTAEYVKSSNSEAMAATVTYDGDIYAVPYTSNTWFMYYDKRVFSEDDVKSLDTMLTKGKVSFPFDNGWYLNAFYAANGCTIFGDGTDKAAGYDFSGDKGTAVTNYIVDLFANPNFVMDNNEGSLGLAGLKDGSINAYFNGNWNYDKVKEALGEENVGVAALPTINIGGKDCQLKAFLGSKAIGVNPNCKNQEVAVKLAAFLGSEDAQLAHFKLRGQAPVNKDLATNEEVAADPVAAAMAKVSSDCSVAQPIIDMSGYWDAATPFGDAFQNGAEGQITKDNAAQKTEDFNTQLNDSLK

EUR_01830 [2] = biological target: T1, EUR_01830; assay: isothermal titration calorimetry; assay type: binding; conditions: 20 mM HEPES, 100 mM NaCl pH 7.0, 25 °C
EUR_01240 = biological target: T2, EUR_01240 (Agathobacter rectalis, UniProt D6E1S8); assay: isothermal titration calorimetry; assay type: binding; conditions: read-out: EUR_01240 / Kd; 20 mM HEPES, 100 mM NaCl pH 7.0, 25 °C
T2 sequence (D6E1S8 23-427): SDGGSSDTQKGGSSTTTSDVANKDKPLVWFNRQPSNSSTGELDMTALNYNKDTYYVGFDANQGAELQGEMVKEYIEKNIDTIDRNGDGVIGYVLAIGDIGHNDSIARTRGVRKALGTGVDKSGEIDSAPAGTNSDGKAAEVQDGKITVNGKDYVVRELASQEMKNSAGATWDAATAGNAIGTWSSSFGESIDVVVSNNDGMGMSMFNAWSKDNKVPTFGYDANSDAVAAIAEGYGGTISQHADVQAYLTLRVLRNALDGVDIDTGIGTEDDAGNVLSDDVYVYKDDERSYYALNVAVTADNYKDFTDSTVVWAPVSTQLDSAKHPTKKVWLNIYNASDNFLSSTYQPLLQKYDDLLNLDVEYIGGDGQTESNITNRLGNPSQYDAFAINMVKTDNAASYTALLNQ
In short: (§1)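 Runs used a low-volume NanoITC at 25 °C. Protein (30–150 μM) was dialysed against 20 mM HEPES, 100 mM NaCl pH 7.0 and loaded in the sample cell, with water in the reference cell. Oligosaccharides (0.5–5 mM) were prepared in dialysis buffer and delivered as a small first injection plus 27 further injections. Stirring was at 350 rpm. Heat of reaction was recorded and fitted for Kd.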

EUR_21100 = biological target: T3, EUR_21100 (Agathobacter rectalis, UniProt A0ABF7PGZ5); assay: thin layer chromatography of products; assay type: biochemical; conditions: 25 mM HEPES pH 6.5, 150 mM NaCl, 37 °C
T3 sequence (A0ABF7PGZ5 45-1329): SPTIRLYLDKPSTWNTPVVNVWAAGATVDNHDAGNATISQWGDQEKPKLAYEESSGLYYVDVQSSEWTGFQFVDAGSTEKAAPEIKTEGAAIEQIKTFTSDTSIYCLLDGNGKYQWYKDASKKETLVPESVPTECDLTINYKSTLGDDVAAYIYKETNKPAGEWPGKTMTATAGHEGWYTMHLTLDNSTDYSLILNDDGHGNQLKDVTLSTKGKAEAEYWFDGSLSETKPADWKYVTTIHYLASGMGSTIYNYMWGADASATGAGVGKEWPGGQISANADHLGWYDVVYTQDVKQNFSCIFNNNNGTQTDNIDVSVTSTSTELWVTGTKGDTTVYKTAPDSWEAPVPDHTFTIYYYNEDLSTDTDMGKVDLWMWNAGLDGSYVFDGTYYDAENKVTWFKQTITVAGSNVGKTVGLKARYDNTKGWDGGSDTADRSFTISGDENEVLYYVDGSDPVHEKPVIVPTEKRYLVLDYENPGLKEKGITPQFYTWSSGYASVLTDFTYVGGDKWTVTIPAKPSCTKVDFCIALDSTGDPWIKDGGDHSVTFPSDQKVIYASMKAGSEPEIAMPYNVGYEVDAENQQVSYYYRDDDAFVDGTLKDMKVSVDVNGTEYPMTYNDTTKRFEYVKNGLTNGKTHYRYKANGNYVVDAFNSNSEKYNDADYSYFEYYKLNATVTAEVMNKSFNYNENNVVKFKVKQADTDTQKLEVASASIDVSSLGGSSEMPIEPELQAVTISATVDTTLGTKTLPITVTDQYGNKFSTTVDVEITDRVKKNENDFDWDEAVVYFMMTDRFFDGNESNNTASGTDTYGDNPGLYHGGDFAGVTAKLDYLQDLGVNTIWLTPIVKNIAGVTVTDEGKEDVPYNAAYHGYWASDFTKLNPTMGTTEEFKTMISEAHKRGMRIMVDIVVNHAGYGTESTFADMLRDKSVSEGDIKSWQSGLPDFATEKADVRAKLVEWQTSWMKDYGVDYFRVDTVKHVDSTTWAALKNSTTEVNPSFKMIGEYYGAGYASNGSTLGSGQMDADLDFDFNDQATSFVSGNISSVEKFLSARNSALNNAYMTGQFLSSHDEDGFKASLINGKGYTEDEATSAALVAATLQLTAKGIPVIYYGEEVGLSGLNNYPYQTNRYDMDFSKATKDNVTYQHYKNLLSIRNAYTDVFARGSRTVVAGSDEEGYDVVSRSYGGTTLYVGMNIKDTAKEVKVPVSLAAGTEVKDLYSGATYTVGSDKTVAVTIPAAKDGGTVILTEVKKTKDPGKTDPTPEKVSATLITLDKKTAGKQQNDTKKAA

EUR_31480 = assay: isothermal titration calorimetry; assay type: binding, Agathobacter rectalis; conditions: read-out: EUR_31480 / Kd; 20 mM HEPES, 100 mM NaCl pH 7.0, 25 °C
In short: as §1

EUR_01830 [3] = biological target: T1, EUR_01830; assay: isothermal titration calorimetry; assay type: binding; conditions: read-out: EUR_01830 / Kd; 20 mM HEPES, 100 mM NaCl pH 7.0, 25 °C
EUR_21010 = biological target: T4, EUR_21010 (Agathobacter rectalis, UniProt C4ZGN9); assay: isothermal titration calorimetry; assay type: binding; conditions: 20 mM HEPES, 100 mM NaCl pH 7.0, 25 °C
T4 sequence (C4ZGN9 26-464): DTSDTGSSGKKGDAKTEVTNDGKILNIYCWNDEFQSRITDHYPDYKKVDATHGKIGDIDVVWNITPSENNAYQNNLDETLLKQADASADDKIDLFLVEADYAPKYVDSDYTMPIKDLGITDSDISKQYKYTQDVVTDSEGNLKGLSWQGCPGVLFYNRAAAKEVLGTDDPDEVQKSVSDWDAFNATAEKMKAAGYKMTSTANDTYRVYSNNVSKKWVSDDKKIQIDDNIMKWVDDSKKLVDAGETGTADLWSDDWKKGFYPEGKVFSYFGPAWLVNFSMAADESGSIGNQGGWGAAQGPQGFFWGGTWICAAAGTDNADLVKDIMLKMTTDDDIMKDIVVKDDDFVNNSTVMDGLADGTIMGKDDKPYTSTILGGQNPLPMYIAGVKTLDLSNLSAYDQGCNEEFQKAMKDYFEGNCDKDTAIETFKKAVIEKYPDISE

Structure (SMILES): OC[C@H]1O[C@H](OC[C@H]2O[C@H](O[C@H]3[C@H](O)[C@@H](O)[C@@H](O[C@H]4[C@H](O)[C@@H](O)[C@@H](OC[C@H]5O[C@H](O[C@H]6[C@H](O)[C@@H](O)[C@@H](O[C@H]7[C@H](O)[C@@H](O)C(O)O[C@@H]7CO)O[C@@H]6CO)[C@H](O)[C@@H](O)[C@@H]5O)O[C@@H]4CO)O[C@@H]3CO)[C@H](O)[C@@H](O)[C@@H]2O)[C@H](O)[C@@H](O)[C@@H]1O (stereo partly shown) [GMM]
isothermal titration calorimetry (EUR_01830 [1]): We obtained an isotherm with GMM, but these data could not be fit well enough

Structure (SMILES): OC[C@H]1O[C@H](OC[C@H]2O[C@H](O[C@H]3[C@H](O)[C@@H](O)[C@@H](O[C@H]4[C@H](O)[C@@H](O)C(O)O[C@@H]4CO)O[C@@H]3CO)[C@H](O)[C@@H](O)[C@@H]2O)[C@H](O)[C@@H](O)[C@@H]1O (stereo partly shown) [GM]
Kd (EUR_01830 [2]; read-out: EUR_01830 / Kd): 9.08 ± 0.618 µM

Kd (EUR_01240): 0.415 ± 0.0202 µM
Structure (SMILES): OC[C@H]1OC(O)[C@H](O)[C@@H](O)[C@H]1O (stereo partly shown) [Galactose]

Kd (EUR_01240): 1.9 ± 0.46 µM
Structure (SMILES): OC[C@H]1OC(O)[C@H](O)[C@@H](O)[C@@H]1O (stereo partly shown) [Glucose]

Structure (SMILES): OC[C@H]1O[C@H](O[C@H]2[C@H](O)[C@@H](O)[C@@H](O[C@H]3[C@H](O)[C@@H](O)[C@@H](O[C@H]4[C@H](O)[C@@H](O)[C@@H](O[C@H]5[C@H](O)[C@@H](O)[C@@H](O[C@H]6[C@H](O)[C@@H](O)[C@@H](O[C@H]7[C@H](O)[C@@H](O)C(O)O[C@@H]7CO)O[C@@H]6CO)O[C@@H]5CO)O[C@@H]4CO)O[C@@H]3CO)O[C@@H]2CO)[C@H](O)[C@@H](O)[C@@H]1O (stereo partly shown) [Maltoheptaose]
Kd (EUR_01830 [2]; read-out: EUR_01830 / Kd): 0.288 ± 0.0059 µM
thin layer chromatography of products (EUR_21100): can hydrolyze longer maltooligosaccharides such as maltohexaose and maltoheptaose

Structure (SMILES): OC[C@H]1O[C@H](O[C@H]2[C@H](O)[C@@H](O)[C@@H](O[C@H]3[C@H](O)[C@@H](O)[C@@H](O[C@H]4[C@H](O)[C@@H](O)[C@@H](O[C@H]5[C@H](O)[C@@H](O)[C@@H](O[C@H]6[C@H](O)[C@@H](O)C(O)O[C@@H]6CO)O[C@@H]5CO)O[C@@H]4CO)O[C@@H]3CO)O[C@@H]2CO)[C@H](O)[C@@H](O)[C@@H]1O (stereo partly shown) [Maltohexaose]
Kd (EUR_01830 [2]; read-out: EUR_01830 / Kd): 0.16 ± 0.006 µM

Structure (SMILES): OC[C@H]1O[C@H](O[C@H]2[C@H](O)[C@@H](O)[C@@H](O[C@H]3[C@H](O)[C@@H](O)[C@@H](O[C@H]4[C@H](O)[C@@H](O)[C@@H](O[C@H]5[C@H](O)[C@@H](O)C(O)O[C@@H]5CO)O[C@@H]4CO)O[C@@H]3CO)O[C@@H]2CO)[C@H](O)[C@@H](O)[C@@H]1O (stereo partly shown) [Maltopentaose]
Kd (EUR_01830 [2]; read-out: EUR_01830 / Kd): 0.194 ± 0.0348 µM

Kd (EUR_31480): 0.563 ± 0.0664 µM
Structure (SMILES): OC[C@H]1O[C@H](O[C@H]2[C@H](O)[C@@H](O)C(O)O[C@@H]2CO)[C@H](O)[C@@H](O)[C@@H]1O (stereo partly shown) [Maltose]

Structure (SMILES): OC[C@H]1O[C@H](O[C@H]2[C@H](O)[C@@H](O)[C@@H](O[C@H]3[C@H](O)[C@@H](O)[C@@H](O[C@H]4[C@H](O)[C@@H](O)C(O)O[C@@H]4CO)O[C@@H]3CO)O[C@@H]2CO)[C@H](O)[C@@H](O)[C@@H]1O (stereo partly shown) [Maltotetraose]
Kd (EUR_01830 [2]; read-out: EUR_01830 / Kd): 0.112 ± 0.0198 µM
Kd (EUR_31480): 1.67 ± 0.199 µM

Structure (SMILES): OC[C@H]1O[C@H](O[C@H]2[C@H](O)[C@@H](O)[C@@H](O[C@H]3[C@H](O)[C@@H](O)C(O)O[C@@H]3CO)O[C@@H]2CO)[C@H](O)[C@@H](O)[C@@H]1O (stereo partly shown) [Maltotriose]
Kd (EUR_31480): 0.355 ± 0.0004 µM
Kd (EUR_01830 [3]): 0.55 ± 0.014 µM

Kd (EUR_21010): 0.542 µM
Structure (SMILES): OC[C@H]1O[C@@H](O[C@H]2[C@H](O)[C@@H](O)C(O)O[C@@H]2CO)[C@H](O)[C@@H](O)[C@@H]1O (stereo partly shown) [cellobiose]

Kd (EUR_21010): 3.01 µM
Structure (SMILES): OC[C@H]1O[C@@H](O[C@H]2[C@H](O)[C@@H](O)[C@H](O[C@H]3[C@H](O)[C@@H](O)[C@H](O[C@H]4[C@H](O)[C@@H](O)C(O)O[C@@H]4CO)O[C@@H]3CO)O[C@@H]2CO)[C@H](O)[C@@H](O)[C@@H]1O (stereo partly shown) [cellotetraose]

Structure (SMILES): OC[C@H]1O[C@@H]2O[C@H]3[C@H](O)[C@@H](O)[C@@H](O[C@H]4[C@H](O)[C@@H](O)[C@@H](O[C@H]5[C@H](O)[C@@H](O)[C@@H](O[C@H]6[C@H](O)[C@@H](O)[C@@H](O[C@H]7[C@H](O)[C@@H](O)[C@@H](O[C@H]1[C@H](O)[C@H]2O)O[C@@H]7CO)O[C@@H]6CO)O[C@@H]5CO)O[C@@H]4CO)O[C@@H]3CO [α-cyclodextrin]
Kd (EUR_01830 [2]): 39 900 ± 2 430 nM
